# Compounds with a hit are over-represented: about 2.4% of the library has one in this group of screens.
# Hck Nef HTS: inhibitors of Nef-activated human Hck kinase, primary screen, biochemical, Z-Lyte FRET, 384-well, Hck-YEEI; Recombinant Hck-YEEI plus Nef, Z-Lyte FRET kinase assay; inhibition, % at 20 µM; Tyrosine-protein kinase HCK (Homo sapiens), P08631; AID 463187, 2010; hit rate 0.68% among 220,000;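 active means Hck-Nef kinase inhibition above about 50%, limit read from the data; inactive means inhibition below that limit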;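 further: 0% = DMSO with Hck plus Nef and 100% = Hck alone without Nef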
# Mdm2 ligase inh: MDM2-luciferase reporter signal enhancers, primary screen, MDM2 E3 ligase inhibitor project, cell-based, luminescence, 1536-well; E3 ubiquitin-protein ligase Mdm2 (Homo sapiens), Q00987; hit rate 0.11% among 210,000; cell-based MDM2 ubiquitination luciferase reporter, 2 h; 0 = plate control, 100 = twice control, blank-subtracted; signal enhancement, % at 5 µM;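 active means signal enhancement of 30% or more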;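 further: luminescence tracks abundance of the self-degrading MDM2-luciferase fusion protein; higher signal means inhibition of MDM2 E3 ligase activity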
# Target sequence (Q00987 whole entry, looked up, the tested form may be a part): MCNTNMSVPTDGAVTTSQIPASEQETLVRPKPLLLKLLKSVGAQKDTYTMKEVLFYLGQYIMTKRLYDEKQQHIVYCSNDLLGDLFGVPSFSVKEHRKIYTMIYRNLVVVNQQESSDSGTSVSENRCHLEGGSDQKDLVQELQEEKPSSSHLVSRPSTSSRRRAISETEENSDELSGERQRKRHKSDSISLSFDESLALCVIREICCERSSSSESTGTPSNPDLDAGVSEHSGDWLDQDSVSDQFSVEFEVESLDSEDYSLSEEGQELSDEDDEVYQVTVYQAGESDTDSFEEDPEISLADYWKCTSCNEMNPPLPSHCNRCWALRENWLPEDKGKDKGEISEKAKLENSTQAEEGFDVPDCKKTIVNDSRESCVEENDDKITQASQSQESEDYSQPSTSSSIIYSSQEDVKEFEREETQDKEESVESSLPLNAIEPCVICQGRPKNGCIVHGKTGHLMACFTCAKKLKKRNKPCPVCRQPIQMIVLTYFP
#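 Assay system: stable mammalian line carrying autodegrading MDM2–luciferase fusion reporter; amount: 2000 cells seeded into each well; buffer or medium: DMEM; benchmarks: plate control and blank wells; signal: luciferase luminescence; timing: 2 h compound exposure at 37 °C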
# TNF death inh: inhibitors of TNF-alpha triggered necroptosis, primary screen, cell-based, Jurkat FADD-/-, single concentration; Jurkat FADD-/- TNF necroptosis rescue, ATP luminescence, 24 h; 0 = TNF only, 100 = no-TNF cells; activation (protection from cell death), % at 10 µM; hit rate 0.068% among 220,000; AID 463075, 2010;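 active means activation, meaning protection from cell death, of at least 50% relative to plate controls; inactive means activation below 50%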;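 further: necroptosis triggered by 40 ng/mL TNF-alpha added together with compound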
# zVAD death inh: inhibitors of zVAD-triggered necroptosis, primary screen, L929 cells; viability rescue, % at 10 µM; hit rate 0.38% among 220,000; L929 zVAD necroptosis rescue, ATP luminescence, 24 h; with zVAD 60 µM;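 active means activation, scaled between plate controls, above about 75%, limit read from the data; inactive means activation under that limit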;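 further: 0% = zVAD with DMSO and 100% = DMSO alone without zVAD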
# Dynein cargo inh: inhibitors of GR-EGFP nuclear translocation, primary screen, dynein cargo transport inhibitor project, imaging, high-content, 3617.4 mouse cells; z-score, hits read low; test concentration mostly 20 µM; stimulated with dexamethasone, 1 µM; hits give low values; hit rate 0.47% among 220,000; AID 1381, 2008;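 active means plate z-score of nuclear minus cytoplasmic receptor signal below a set negative limit, without overly bright fluorescence or cell loss, cut at about -3.5 in these data, passing the limit was not always enough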;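 further: z-score of nuclear minus cytoplasmic ring GR-EGFP intensity difference per well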
#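 Buffer or medium: tet-free, stripped-serum medium; Also added: dexamethasone, 1.0 µM final; Technique: high-content fluorescence imaging after fixation; Times: 48 h induction, 1 h compound, 30 min dex at 37 °C; Read-out: per-cell GR-EGFP intensity, nucleus versus surrounding cytoplasmic ring, well-averaged.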
# Autophagy mod: autophagy modulators in MEF cells, primary screen, imaging, high-content, MEF GFP-LC3; MEF GFP-LC3 puncta imaging; test concentration mostly 10 µM; calls only at 10 µM (by protocol); hit rate 0.98% among 190,000;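 active means percentage of spot-positive cells more than 3 SD above its plate mean, without a fluorescence outlier flag or 80% toxicity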;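 further: spot-positive cell cutoff set from DMSO-treated cells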
# zVAD death conf: inhibitors of zVAD-triggered necroptosis in L929, confirmation, L929 cells, duplicate runs; shares compounds with zVAD death inh; L929 zVAD-induced necroptosis rescue, ATP luminescence, 24 h; activation (protection from necroptosis), % at 10 µM; hit rate 16% among 760; AID 463117, 2010;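 active means mean protection from necroptosis of at least 50% over duplicate tests; inactive means mean protection below 50%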;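 further: 0% = cells with zVAD alone and 100% = vehicle cells without zVAD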
# Starred values were filed as active, the others as inactive; i = inactive; . = no result given; ! = not confirmed by another sample.
SMILES,Hck Nef HTS,Mdm2 ligase inh,TNF death inh,zVAD death inh,Dynein cargo inh,Autophagy mod,zVAD death conf
CCn1c(NC(=O)c2cccs2)nc2ccccc21,8.8,-25.8,28.3,80.6*,-0.613,i,3.4
Oc1ccc(/C=N/Nc2ncc(Br)cn2)c(O)c1,4.2,-12.9,31.1,92.2*,-0.762,i,2.9
CCSC1=NCCN1C(=O)C(C)(C)Oc1ccc(Cl)cc1,19.0,-23.2,-0.4,-0.9,-0.751,i,.
COc1ccc2nc(NC(=O)C3CCN(S(=O)(=O)c4cccs4)CC3)sc2c1,-1.7,-4.8,-0.3,78.6*,1.8,i,30.6
O=C(Nc1ccc(Cl)cc1)c1cccs1,4.6,-21.1,0.6,0.0,0.389,i,.
Oc1ccc(-c2csc(Nc3ncccn3)n2)cc1,19.3,-20.2,15.6,77.8*,0.446,i,75.3*
COC(=O)c1ccc(CSc2nnc(NC(C)C)s2)o1,-1.4,-7.1,0.4,0.5,-0.687,i,.
CC(C)=CC(=O)Nc1nc2ccc([N+](=O)[O-])cc2s1,9.3,-17.4,-5.0,77.4*,0.0834,i,37.9
COc1ccccc1NS(=O)(=O)c1cccc(C(=O)N/N=C(\C)c2ccc(-n3ccnc3)cc2)c1,11.2,5.0,1.6,76.2*,-0.413,i,37.8
COc1ccc(OCC(=O)Nc2ccc(C)c(S(=O)(=O)N(C)C)c2)cc1,20.2,-27.1,-0.3,80.6*,1,i,2.4
O=c1oc(-c2cccnc2)nc2ccccc12,2.0,-21.6,-1.3,-0.1,0.01,i,.
Cc1cc(C)n(CCNC(=O)CC2C(=O)NCCN2CC2CCCCC2)n1 (configuration not stated),24.2,5.9,0.3,0.6,-0.465,i,.
Brc1ccc(/C=N/Nc2ccccn2)cc1,14.3,-2.0,15.5,77.9*,-0.77,i,3.8
O=C(Nc1ccc(Cl)c(C(F)(F)F)c1)NC1CC2CCCC(C1)N2Cc1ccccc1 (configuration not stated),19.0,-3.7,-0.1,76.3*,-0.888,i,33.4
O=[N+]([O-])/C(=C\Nc1ccccc1Cl)S(=O)(=O)c1ccccc1,1.3,-8.9,-2.8,0.1,-0.625,i,.
O=C(O)c1ccc(/C=N/Nc2ccc(C(F)(F)F)cn2)cc1,26.1,-17.3,57.6*,87.7*,0.398,i,11.7
COc1c(O)ccc(/C=N/NC(=O)c2ccc3c(c2)OCCO3)c1[N+](=O)[O-],9.9,1.3,-2.3,0.1,0.00964,.,.
COC(=O)c1c(-c2ccccc2Cl)noc1-c1cnc(N)nc1C(F)(F)F,19.9,.,5.6,0.4,0.361,.,.
O=C1CCCC(=O)C1CS(=O)(=O)c1ccccc1,30.0,-22.4,0.5,4.7,0.637,i,.
O=C(/C=C\c1ccccc1)Nc1nccs1,0.6,-45.2,23.9,103.2*,-1.3,i,6.5
Cc1cc(C(=O)NN)c(Cl)cc1Cl,16.9,-16.7,1.8,0.5,1.36,.,.
CN(C)S(=O)(=O)c1ccc(Cl)c(NC(=O)CSc2nnnn2-c2ccc(O)cc2)c1,15.4,-0.2,9.5,86.0*,-0.796,i,88.1*
O=C(CCl)N1c2ccccc2OCC1c1ccccc1 (configuration not stated),3.0,-9.1,-15.1,90.1*,-3.17,i,2.8
COc1cccc(=O)c2c(C)n(-c3cc(C)cc(C)c3)c(C)c12,1.7,-18.9,-4.6,-0.4,-0.434,i,.
COC(=O)c1ccc(NC(=O)Nc2ccc(OC)c(OC)c2)cc1,16.6,3.1,1.2,82.5*,-0.794,i,0.8
SMILES,Hck Nef HTS,Mdm2 ligase inh,TNF death inh,zVAD death inh,Dynein cargo inh,Autophagy mod,zVAD death conf
Clc1ccc(/C=N/Nc2ccccn2)cc1,12.8,-7.8,18.1,80.7*,-0.342,i,44.6
O=C(/C=C/c1ccc2ccccc2n1)N1CCN(S(=O)(=O)c2ccccc2F)CC1,19.7,-65.3,1.8,83.7*,-1.49,.,4.7
COCCN1C=C(C(=O)OC)C(c2ccc3c(c2)OCO3)C(C(=O)OC)=C1,33.4,-0.6,-0.8,-0.1,-0.75,i,.
CCOC(=O)c1nc(S(C)(=O)=O)ncc1N1CCOCC1,1.8,0.7,0.1,0.5,-1.32,i,.
O=c1oc2ccccc2nc1/C=C(O)/C=C\c1ccccc1,0.7,-1.1,9.7,78.0*,-1.3,i,3.3
O=C(Oc1cccc(Br)c1)c1cccnc1,1.8,-7.8,0.6,0.0,0.969,i,.
COc1cc(OC)cc(C(=O)NCc2cc(C)nc3ccccc23)c1,10.9,-5.2,2.2,2.1,-0.0602,i,.
Cc1noc(C)c1/C=N/Nc1ccccn1,27.9,-9.9,44.7,82.0*,0.257,i,73.2*
CCC1CCc2c(c3ccccc3[nH]c2=O)O1 (configuration not stated),0.5,-6.5,-1.3,0.2,-0.413,i,.
COc1ccc(C(=O)OCC(=O)NC(=O)NC(C)C)cc1OC,-3.2,-5.8,-0.1,77.1*,0.494,i,1.5
O=C(Nc1cccc(Cl)c1)c1cccc(Oc2ccc([N+](=O)[O-])cc2Cl)c1,2.7,-0.4,1.1,3.8,0.226,i,.
CCOc1ccc(/C=C\C(C)=N\O)cc1,20.0,-21.4,7.7,99.0*,-1.17,i,30.8
CC[C@H](C)/C=C(C)/C=C/C1=CC2=CC(=O)[C@]3(C)OC(=O)[C@@H](C(C)=O)[C@@H]3C2=CO1,-46.5,-3.9,-1.1,0.5,-2.81,i,.
N#Cc1c(-c2ccncc2)c2c([nH]c1=S)CCCC2,2.2,-16.6,-3.1,0.0,-0.77,i,.
COc1cc(/C=C/C(=O)c2ccc(NS(=O)(=O)c3ccc(C)cc3)cc2)cc(OC)c1O,0.4,-1.3,0.7,102.8*,-1.24,i,6.4
Cc1cnc(N)c2c(=O)oc3ccccc3c12,7.2,0.9,-0.7,84.3*,0.84,i,3.3
O=C(N/N=C/c1cccc(Br)c1)c1ccc(Cn2cc(Br)cn2)o1,3.2,-6.8,0.3,0.3,0.039,i,.
CCOc1ccccc1C(=O)NCc1ccc2c(c1)OCO2,1.7,0.1,-0.2,0.0,0.963,i,.
Cc1ccc(Oc2coc3cc(OC(=O)c4cccs4)ccc3c2=O)cc1,2.7,-18.1,-5.7,-0.2,0.169,i,.
COC(=O)[C@@H](NC(=O)N1CCC(C)CC1)C(C)C,4.0,-9.8,0.9,1.5,-1.08,.,.
